Mot1-301 SUMO = yeast Mot1-301 growth rescue at high temperature, primary screen, SUMOylation pathway inhibitor project, S. cerevisiae, ATP luminescence, 38.5C | S. cerevisiae Mot1-301 growth rescue; percent above DMSO median, 100 means doubled | growth rescue, % at 18.8 µM | 320,000 tested, 1% active;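 active means every valid replicate shows activation above 250% relative to neutral control wells; inactive means the rest, any valid replicate at or below 250%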;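 further: OY570 slx delta 5 strain wells were the positive control but not used for scaling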
Efflux pump mplx = inhibitors of Candida efflux pumps in yeast, primary screen, S. cerevisiae, Nile Red, multiplex; S. cerevisiae Candida pump triplex; AID 485275, 2010; inhibition, % at 10 µM; 330,000 tested, 0.44% active;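 active means plate passing quality check with inhibition over a set limit, or well fluorescence over plate mean plus 4 SD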;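 further: Nile Red retained in pooled yeast measured as flow cytometry median fluorescence; 0% = buffer negative control and 100% = Enniatin B positive control; higher means more Nile Red kept so more efflux inhibition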
Beta cell apopt = inhibitors of cytokine-induced beta cell apoptosis, primary screen, luminescence. INS-1E cytokine-induced death, ATP luminescence, 48 h; percent of positive-control rescue, neutral wells zero. protection from apoptosis, % (concentration not given with the values). 300,000 tested, 0.8% active;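 active means Every replicate reaches about 75%, or at least half do and their mean reaches it too, limit read from the data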;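 further: 0% = cytokine-treated negative control wells and 100% = positive control rescue; higher means more ATP so stronger rescue from cytokine killing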
WT yeast gro inh = growth inhibition of WT strain, primary screen, mitochondrial fusion inhibitor project, WT and mutant strains, chemical genetic. inhibition, % at 10 µM. 190,000 tested, 2.1% active. mitochondrial fusion phenotypic screen; in the data active means inhibition above about 58%; tested in S. cerevisiae
CSC inhib = cancer stem cell viability inhibitors, primary screen, luminescence. cancer stem cell-like cells viability. inhibition, % at 7.5 µM. 300,000 tested, 1.1% active; in the data active means inhibition above about 75%; tested in HMLE shEcad cells
T cruzi inh = inhibitors of intracellular T. cruzi growth, primary screen, luminescence, NIH3T3 host cells. T. cruzi beta-gal in NIH3T3, 90 h. inhibition, % (no concentration beside the values). 300,000 tested, 1.4% active. AID 1885, 2009;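 active means mean inhibition across valid replicates above about 55%, limit read from the data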;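 further: signal also drops with host cell toxicity which is not excluded here; 0% = plate median of DMSO wells and 100% = zero luminescence signal; higher percent means less beta-gal luminescence so fewer parasites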
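System: Mouse NIH/3T3 fibroblasts infected with β-gal-expressing T. cruzi Tulahuen C4 | Quantity: NIH/3T3 cells, 5,000 per well | Reagent: 5000 reporter trypomastigotes per well | Dosing: Compound pinned at 50 nL/well, DMSO | Schedule: 3 h host attachment, then at least 90 h co-culture | Detection: GalScreen luminescence, 60 min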
* = called active by the depositor; i = inactive; / = no result given. In the library only some 4.8% were active in any assay of this set; here they are far more common.

SMILES | Mot1-301 SUMO | Efflux pump mplx | Beta cell apopt | WT yeast gro inh | CSC inhib | T cruzi inh
CCOC(=O)c1c(S(=O)(=O)NC2CCN(C(=O)OCC)CC2)c(C)n(C)c1C | -12 | 0 | -2 | / | 20 | -1
C=CC[n+]1c(-c2ccc(Cl)cc2Cl)csc1Nc1ccc(NC(C)=O)cc1 | 25 | 0 | 11 | 86* | -6 | 41
C=CC[C@H](CC(=O)N(CCO)Cc1ccccc1)C(=O)N[C@H](COC(=O)[C@@H](CC=C)Cc1ccc(F)cc1)Cc1c[nH]c2ccccc12 | -4 | 0 | 1 | / | 8 | /
CC(C)C(C(=O)NCC1CCCO1)N(C(=O)CNS(=O)(=O)c1ccccc1)C1CCCCC1 (configuration not stated) | -4 | 0 | -2 | / | 0 | 9
COc1ccc(-c2cc3nc(C)c(CCC(=O)NCc4ccc(F)cc4)c(C)n3n2)c(OC)c1 | 29 | 0 | 10 | 34 | -11 | 60*
COCc1ccc(CN2CCCC(CCC(=O)NCc3cccc(OC)c3)C2)o1 (configuration not stated) | -12 | 0 | -2 | 1 | -14 | 59*
C=C1SC(Nc2c(C)cc(C)cc2C)=NC12CCCCC2 | 9 | 0 | 31 | / | 60 | 67*
O=c1cc(CN2CCN(c3ccccc3)CC2)c2cc(O)c(-c3ccccc3)cc2o1 | 10 | 0 | 17 | 7 | -2 | -6
Cc1cc(N2CCOCC2)n2ncc(-c3ccccc3)c2n1 | -11 | 0 | 100* | -5 | -5 | -5
CCOC(=O)NNc1ccccc1 | 141 | 0 | 0 | / | 12 | -9
O=C(Nc1cccc(C(F)(F)F)c1)c1ccccc1NC(=O)C1CCCCC1 | -2 | 0 | 0 | 1 | 11 | 6
CN1CCN(C(c2ccc(C(F)(F)F)cc2)c2ccc3cccnc3c2O)CC1 (configuration not stated) | -14 | 0 | 81* | / | 98* | 71*
COc1ccc(CCNc2cc(C)nc3c(-c4ccc(Cl)cc4)cnn23)cc1OC | -7 | 0 | -1 | 31 | 92* | 9
CCN(CC)S(=O)(=O)c1ccc(N/N=C/c2cc(OC)ccc2O)nc1 | -17 | 0 | 108* | 9 | 104* | 10
COc1ccc(NC(=O)N2CCCC(c3nc(-c4ccc(C(C)C)cc4)no3)C2)cc1 (configuration not stated) | -8 | 0 | 16 | 72* | 96* | 10
CC(C)(C)c1cc(C(=O)NNc2cc(C(F)(F)F)ccc2Cl)n(Cc2ccccc2)n1 | 20 | 0 | 36 | / | 103* | /
O=C(Nc1ccc(S(=O)(=O)N2CCOCC2)cc1)c1cccs1 | -10 | 0 | 5 | 6 | -1 | -3
Cc1ccccc1OCCCCCn1ccnc1 | 45 | 0 | 7 | 4 | 41 | 67*
Cc1noc(C)c1C(=O)OCC(=O)Nc1ccccc1SCC#N | 5 | 0 | -4 | / | 1 | /
CC(=O)c1c(C)[nH]c(C(=O)OCC(=O)Nc2cc(Cl)ccc2[N+](=O)[O-])c1C | -5 | 0 | 40 | 15 | 3 | 20
Nc1ccc(N2CCCCC2)cc1N1CCCCC1 | -18 | 0 | 113* | 72* | 26 | 62*
COc1ccc(-c2sc3cc(OC)c(OC)cc3c2C#CCO)cc1 | / | 0 | / | / | / | /
COc1cccc(CC(=O)Nc2nc(-c3ccc(F)c(F)c3)cs2)c1 | 51 | 0 | -5 | / | 7 | 2
CN(C(=O)Cc1c(C(=O)O)n(C)c2ccccc12)c1cccc(C(F)(F)F)c1 | 6 | 0 | -1 | / | -4 | -15
COc1ccc(NC(=S)NCCc2ccccc2)c(C)c1 | -7 | 0 | -4 | / | -4 | -19
SMILES | Mot1-301 SUMO | Efflux pump mplx | Beta cell apopt | WT yeast gro inh | CSC inhib | T cruzi inh
CCCCOC(=O)CSc1nnc(-c2ccc(Cl)cc2Cl)o1 | -3 | 0 | -5 | 60* | 1 | -2
Cc1ccc(Oc2ccc(Cl)cc2N)cc1 | 52 | 0 | -4 | 7 | 3 | 1
Cc1ccccc1NC(=O)CSc1ccc(-c2ccc(-n3cccn3)cc2)nn1 | -2 | 0 | / | / | -6 | -24
COc1cc(OC)cc(C(=O)Nc2ccc(-c3nc4ccccc4o3)cc2)c1 | 4 | 0 | 35 | 2 | 14 | 60*
O=C(COc1cccc(-n2cnnn2)c1)Nc1ccccc1 | 27 | 0 | -3 | -5 | -3 | 6
Cc1ccc(N(CC(=O)Nc2ccc(Br)c(C)c2)S(=O)(=O)c2c(C)[nH]c(=O)[nH]c2=O)cc1 | 1 | 0 | -7 | / | -12 | -5
CCCCCCCC(=O)Nc1ccc(C(=O)N/N=C/c2cccc([N+](=O)[O-])c2)cc1 | -5 | 0 | 95* | 2 | 14 | 19
CC(C)SC1=NC(C)(C)C=C(/C=C/c2ccc(Cl)cc2Cl)N1 | -24 | 1 | -1 | 77* | 51 | 18
COc1ccc(N2CCN(C3CCCN(Cc4ccc(F)c(F)c4)C3)CC2)cc1 (configuration not stated) | 13 | 0 | / | / | 3 | 48
O=C(Nc1ccc(N2CCCC2)c(Cl)c1)c1ccc2c(c1)OCCO2 | -13 | 0 | 61 | 22 | / | 59*
CCCCNC1=CC(=O)C(=O)c2ccccc21 | / | 0 | 99* | 2 | 8 | 39
CC(C)Nc1nnc(SC(C)C(=O)Nc2ccc(Cl)cn2)s1 (configuration not stated) | 9 | 0 | 0 | -12 | 5 | -5
O=C(CN1CCC(C(=O)c2ccc(F)cc2)CC1)Nc1ccccc1Cl | 19 | 0 | 0 | / | -4 | 16
COc1cc2c(OC(C)=O)c3c(c(-c4ccc5c(c4)OCO5)c2cc1OC)C(=O)OC3 | 75 | 0 | 58 | 14 | -5 | 30
O=C(Oc1ccc(OC(=O)C2CCC2)cc1)C1CCC1 | 34 | 0 | -9 | -5 | 3 | -10
Clc1ccc(OCCOCCN2CCCCC2)c(Br)c1 | 39 | 0 | 2 | 44 | 25 | 59*
CCN(CC)CCNc1nc(-c2ccccc2)c2c(c1C#N)CC(C)(C)OC2 | 5 | 0 | -5 | 20 | -7 | 56*
Cc1ccc(NC(=O)C2CCN(S(=O)(=O)c3cccnc3)CC2)cc1C | -13 | 0 | / | / | -4 | 3
Cc1cc(SCC(=O)NCCC2=CCCCC2)nc2ccccc12 | -11 | 0 | 1 | 69* | / | 5

High-throughput results (PubChem BioAssay)
